This is a sample that favours compounds with a hit; in the whole collection about 2.1% have one here.
TRPML3 ag = activates the human TRPML3 channel | HEK293 TRPML3-YFP, Fluo-8 calcium fluorescence; 100% = the carbachol control signal | activation, % at 3 µM | 220,000 compounds, 0.29% hits;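 active = activation above its plate's cutoff, the mean activation of the plate's test wells plus 3 SD, cut at about 12% in these data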
Target sequence (Q8TDD5 whole entry, looked up): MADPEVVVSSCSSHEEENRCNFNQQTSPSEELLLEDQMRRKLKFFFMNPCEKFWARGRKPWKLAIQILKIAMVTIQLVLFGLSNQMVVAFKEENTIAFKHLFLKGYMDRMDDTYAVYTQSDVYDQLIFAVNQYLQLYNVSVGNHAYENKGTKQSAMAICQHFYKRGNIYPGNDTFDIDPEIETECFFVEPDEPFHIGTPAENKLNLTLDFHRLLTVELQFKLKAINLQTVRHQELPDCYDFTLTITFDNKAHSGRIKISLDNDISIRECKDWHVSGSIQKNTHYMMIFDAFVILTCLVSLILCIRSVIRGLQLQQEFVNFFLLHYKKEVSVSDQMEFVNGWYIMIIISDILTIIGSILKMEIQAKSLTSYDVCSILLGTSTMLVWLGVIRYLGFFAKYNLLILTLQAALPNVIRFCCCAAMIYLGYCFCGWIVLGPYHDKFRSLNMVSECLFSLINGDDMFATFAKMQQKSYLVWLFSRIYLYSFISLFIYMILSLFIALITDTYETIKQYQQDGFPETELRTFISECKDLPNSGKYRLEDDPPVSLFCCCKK
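Material: TRPML3-YFP stable HEK293 cells | Dosing: One concentration, 3 µM nominal, 0.3% DMSO | Timing: 125 s total fluorescence read per well | Technique: Fluo-8 calcium dye fluorescence, ex 470-495, em 515-575 nm | Measure: Percent activation from peak-to-basal fluorescence ratio, scaled between DMSO and carbachol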
zfTRPN1 agonist = activates the zebrafish TRPN1 channel; HEK293 zebrafish TRPN1-YFP, Fluo-8 calcium fluorescence; 100% = response to 87 µM carbachol; activation, % at 3 µM; 220,000 compounds, 0.18% hits; AID 1424;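 active = activation above its plate's cutoff, the mean activation of test wells on that plate plus 3 SD, cut at about 19% in these data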
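Assay system: Zebrafish TRPN1-YFP in HEK293 cells | Incubation: Dye loading 1 h at 37 °C, then 30 min room temperature | Measured by: Kinetic Fluo-8 fluorescence, ex 470-495, em 515-575 nm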
VIM-2 inh = inhibitors of Pseudomonas aeruginosa VIM-2 metallo-beta-lactamase; purified VIM-2, nitrocefin hydrolysis, epi-absorbance fluorescence; inhibition, % at 5.6 µM; 290,000 compounds, 0.89% hits;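 active = inhibition above the mean of all tested compounds plus 3 SD, cutoff set per screening run, cut at about 7.5% in these data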;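 note: red hydrolysis product quenches plate fluorescence so inhibitors raise well fluorescence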
IMP-1 inhibitor = blocks Pseudomonas aeruginosa IMP-1 metallo-beta-lactamase; purified IMP-1, nitrocefin hydrolysis, epi-absorbance fluorescence; inhibition, % at 5.6 µM; 290,000 compounds, 0.45% hits; AID 1556;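 active = inhibition above the mean plus 3 SD of all compounds in the same screening run, cut at about 4.5% in these data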
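Assay system: purified recombinant IMP-1 beta-lactamase. Input: IMP-1 0.2 nM before substrate addition. Buffer or medium: Zinc- and detergent-supplemented HEPES buffer, pH 7.1. Schedule: 25 °C, 15 min preincubation, 25 min reaction. Signal: Epi-absorbance fluorescence, 480 nm excitation, 530 nm emission. Evaluation: percent inhibition from optical density relative to buffer-blank wells.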
CRFBP-R2 agonist = agonists of human CRF-binding protein/CRF-R2 receptor complex | AID 588473 | HEK293 CRF-R2/CRF-BP, calcium dye fluorescence (FLIPR); percent of saturating CRF peptide response | 350,000 compounds, 0.46% hits | activation, % at 13.2 µM;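 active = activation of at least 50%, plus an integration ratio under a set limit after plate pattern correction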
CRFR2-BP antag = CRF-BP/CRF-R2 complex antagonism; HEK293 CRF-R2/CRF-BP, CRF-induced calcium fluorescence; inhibition, % at 11.8 µM; 350,000 compounds, 0.59% hits;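 active = inhibition of the ligand-induced calcium signal above about 50% at the single tested concentration, limit read from the data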
Hits are given with their value; . = inactive; / = no result given.

SMILES	TRPML3 ag	zfTRPN1 agonist	VIM-2 inh	IMP-1 inhibitor	CRFBP-R2 agonist	CRFR2-BP antag
Cc1c(C(=O)NCc2cccs2)oc2ccc(Br)cc12	.	.	.	5.3	.	.
Cc1ccc(C(=O)NCCC(=O)N2CCC3(CC2)NCCc2[nH]cnc23)cc1C	/	/	.	.	.	.
Cc1c(OCC(=O)NCCCN2CCOCC2)ccc2c(-c3ccccc3)cc(=O)oc12	/	/	.	.	.	.
Cc1ccc(S(=O)(=O)/N=C2\C=C(Nc3cccc(C(=O)O)c3)C(=O)c3ccccc32)cc1	/	/	.	.	.	.
CCOC(=O)c1c(C)n(C)c2ccc(OCC(O)CNCCc3ccccc3)cc12 (stereo not drawn)	/	/	9.7	.	.	.
COc1ccc(S(=O)(=O)N2CCOC2CNC(=O)C(=O)NCCc2ccccc2)cc1C (stereo not drawn)	/	/	.	.	.	140
C#CCSc1nc2sc3c(c2c(=O)n1C)CCC3	/	/	.	.	.	.
CCC(C)NC(=O)c1cc(-c2cccs2)nc2ccccc12 (stereo not drawn)	/	/	.	.	.	.
CCOc1ccccc1NC(=O)CCNS(=O)(=O)c1ccccc1	/	/	.	7.3	.	.
O=C(NCc1ccco1)C1CCCN(c2nnc(-n3cccc3)s2)C1 (stereo not drawn)	/	/	.	.	.	.
COc1ccc(NC(=O)C(=O)NNC(=O)c2cccs2)c(OC)c1	.	.	.	.	.	75
CCN1CCCC1Cn1cnc2c([nH]c3cccc(Cl)c32)c1=O (stereo not drawn)	.	.	8.2	.	.	.
Nc1nc(F)nc2c1ncn2[C@@H]1O[C@H](CO)[C@@H](O)[C@H]1O	/	/	/	/	.	.
COc1ccc(C(C)(C)C)cc1NC(=O)CCCN1C(=O)CN(C)C1=O	/	/	/	/	.	.
CC(C(=O)NCCN1CCOCC1)(c1ccccc1)c1ccccc1	.	.	.	.	.	81
CC(=O)c1ccc(N2CCN(C(=O)CCS(=O)(=O)c3ccc4c(c3)CCN4C(C)=O)CC2)cc1	/	/	.	.	.	80
CCN1C(=O)C(=CC=CN(C)c2ccccc2)SC1=S	/	/	/	/	103.3	.
COc1ccc([N+](=O)[O-])cc1NC(=O)C1CCCO1 (stereo not drawn)	.	.	.	.	.	.
Cc1ccc(NC(C(=O)c2ccccc2)c2ccccc2)cc1 (stereo not drawn)	/	/	/	/	.	.
CCCN1C(=O)/C(=C\C=C2/Sc3ccccc3N2CC)SC1=S	.	.	.	.	/	/
Cc1nc(NC(=O)COC(=O)C2CC2C)c(Cl)cc1Cl (stereo not drawn)	/	/	/	/	.	.
CC1=NN(c2ccccc2)C(=O)/C1=C\C=C1/N(C)c2ccccc2C1(C)C	.	.	.	.	52.1	.
CC(C)CCn1c2ccccc2c2cc(CC(N)=O)ccc21	.	.	.	.	.	.
CCCCn1c(N)c(N(CC)C(=O)Cc2ccc(S(=O)(=O)N3CCOCC3)s2)c(=O)[nH]c1=O	/	/	/	/	.	.
O=C(NCc1ccc(OC(F)(F)F)cc1)c1cccc2c1C(=O)c1ccc(N3CCC(Cc4ccccc4)CC3)cc1S2(=O)=O	/	/	/	/	63	.
SMILES	TRPML3 ag	zfTRPN1 agonist	VIM-2 inh	IMP-1 inhibitor	CRFBP-R2 agonist	CRFR2-BP antag
Cn1c(=O)c2c(ncn2CC(=O)OCC(=O)NNC(=O)c2ccc(Cl)cc2)n(C)c1=O	/	/	/	/	.	.
CCOC(=O)CNC(=O)COc1coc(CN2CCN(Cc3ccccc3)CC2)cc1=O	/	/	.	.	.	.
CC(=O)c1ccc(NC(=O)c2cccc(NC(=O)c3ccccc3)c2)cc1	/	/	.	7.2	.	.
c1ccc(CCOn2ccnc2)cc1	/	/	.	.	.	.
CCn1c(=O)c(C(C)=O)nc2ccccc21	.	.	.	5.9	.	.
CCOC(=O)C1CCN(c2ncnc3c2nnn3Cc2ccccc2Cl)CC1	.	.	.	.	.	59.4
FCCCOc1ccc(-c2ccnc(-c3ccccc3)n2)cc1	.	.	.	5.1	.	.
COc1ccc(NC(=O)N(C)C[C@@H]2Oc3cc(C#CCN(C)C)ccc3S(=O)(=O)N([C@H](C)CO)C[C@H]2C)cc1	/	/	/	/	.	.
CCOC(=O)C1CCCN(C2CC(=O)N(c3ccc(N4C(=O)CC(N5CCCC(C(=O)OCC)C5)C4=O)cc3)C2=O)C1 (stereo not drawn)	.	.	.	.	.	.
COCCN1C(=O)N(c2cccc(C)c2)C(=O)C1CC(=O)Nc1cc(OC)cc(OC)c1 (stereo not drawn)	/	/	.	.	.	.
Cc1ccc(S(=O)(=O)N2[C@@H](c3ccc(C(C)(C)C)cc3)C(C(=O)O)=CC[C@H]2c2ccc(C(C)C)cc2)cc1	/	/	/	/	.	.
Cc1ccc(NC(=O)c2ccccc2NS(=O)(=O)c2ccc(Cl)s2)cc1	13	27	.	.	65	80
CCCCn1c(N)c(N(CCOC)C(=O)c2cnc(C)cn2)c(=O)[nH]c1=O	/	/	/	/	.	.
N#Cc1c(-c2ccc(Cl)cc2)n(O)c2ccccc12	/	/	/	/	57	63
COc1ccc(N(C)S(=O)(=O)c2ccc3c(c2)oc(=O)n3C)cc1	.	.	.	.	.	.
O=C1c2cccc(OCc3ccc(F)cc3)c2CCN1Cc1ccccc1	.	.	.	6.1	.	.
COc1cc(S(=O)(=O)NC(Cc2c[nH]c3ccccc23)C(=O)O)ccc1NC(C)=O (stereo not drawn)	/	/	.	5.9	.	.
CCn1c(=O)c2cc(C(=O)Nc3ccc(OC)cc3OC)sc2c2ccccc21	.	.	.	.	.	.
CCOC(=O)N1CCN(C(=O)c2cccn3c(=O)c4c5c(sc4nc23)CCCC5)CC1	.	.	.	.	.	.
Cc1cccc(Oc2ccc(NC(=O)c3ccccc3C(=O)O)cc2)c1C	.	.	.	.	81	.
CCc1ccccc1NC(=O)NC(C)c1ccc2c(c1)OCO2 (stereo not drawn)	/	/	.	.	.	60.8
CCCn1c(SCC(=O)N2CC(=O)Nc3ccccc32)nc2ccccc21	.	.	.	.	56	.
CCOc1ccccc1Nc1ccnc2cc(Cl)ccc12	.	.	.	.	.	59
Cc1ccc2c(c1)[nH]c1c(=O)n(Cc3ccco3)cnc12	.	.	.	.	84	.
CC(C)C(NC(=O)c1ccco1)C(=O)NC1CCCCCC1 (stereo not drawn)	/	/	.	.	.	105
CCOC(=O)C1=C(C)OC(=Cc2ccccc2)C1=O	/	/	/	/	.	.
CCOC(=O)C(Cc1ccccc1)NC(=O)CCc1nnc2ccc(N3CCCC3)nn12 (stereo not drawn)	/	/	.	.	.	58
COc1ccc(OCC(O)CNC(=O)/C=C/c2cccc([N+](=O)[O-])c2)cc1 (stereo not drawn)	.	.	.	.	.	.

Screening data as filed in PubChem.
